According to ChEMBL document CHEMBL3992519 (J Med Chem, 2017):
pKi: −log10 of the molar value. Active and inactive are the calls of the source. No cut-off for these calls is given here.

Key:
Orexin receptor type 2 = target: T1, Orexin receptor type 2 (Homo sapiens, UniProt O43614); assay: Antagonist activity at human OX2R expressed in CHOK1 cells assessed as inhibition of orexin A-induced intracellular calcium level preincubated for 15 mins followed by orexin A addition by Fura-2-AM dye based fluorescence assay; assay type: cell-based; conditions: for pKi: read-out: Ki; for inhibition (INH): human
T1 sequence (O43614 whole entry): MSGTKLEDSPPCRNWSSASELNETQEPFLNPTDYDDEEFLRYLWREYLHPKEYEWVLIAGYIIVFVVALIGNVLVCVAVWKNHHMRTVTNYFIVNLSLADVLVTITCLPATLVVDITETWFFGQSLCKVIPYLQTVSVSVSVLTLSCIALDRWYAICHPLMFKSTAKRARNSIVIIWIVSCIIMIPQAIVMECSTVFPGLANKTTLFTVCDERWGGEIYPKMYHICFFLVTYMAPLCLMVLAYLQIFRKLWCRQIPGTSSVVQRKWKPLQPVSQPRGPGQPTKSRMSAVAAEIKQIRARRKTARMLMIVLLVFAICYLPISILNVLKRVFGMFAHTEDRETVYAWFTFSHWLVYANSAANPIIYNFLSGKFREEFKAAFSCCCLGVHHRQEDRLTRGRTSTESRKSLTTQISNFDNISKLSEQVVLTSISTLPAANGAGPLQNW
Procedure, shortened: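 CHO cells expressing human OX1R or OX2R; calcium transient assay. IC50 came from concentration-response curves in at least three independent assays, each run in triplicate. Ki was derived by the Cheng-Prusoff equation and reported as mean ± SEM. […] Some compounds were tested as HCl, MeSO3H or 2H2SO4 salts.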

[1] = target: T2, Orexin/Hypocretin receptor type 1 (Homo sapiens) (UniProt O43613)
T2 sequence (whole entry): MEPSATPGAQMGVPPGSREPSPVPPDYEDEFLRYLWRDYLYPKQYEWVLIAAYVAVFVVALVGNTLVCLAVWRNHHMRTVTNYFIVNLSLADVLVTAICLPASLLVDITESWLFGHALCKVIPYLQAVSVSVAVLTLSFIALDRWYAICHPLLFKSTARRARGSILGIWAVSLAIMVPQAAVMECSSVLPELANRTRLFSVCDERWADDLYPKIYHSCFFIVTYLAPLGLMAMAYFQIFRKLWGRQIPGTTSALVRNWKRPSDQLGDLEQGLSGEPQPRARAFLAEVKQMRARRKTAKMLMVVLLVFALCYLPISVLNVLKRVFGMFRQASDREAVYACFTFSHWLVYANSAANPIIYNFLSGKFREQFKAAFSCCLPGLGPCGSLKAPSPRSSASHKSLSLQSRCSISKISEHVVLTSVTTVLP

[2] = target: T3, Orexin/Hypocretin receptor type 1 (Homo sapiens, UniProt O43613); assay: Antagonist activity at human OX1R expressed in CHOK1 cells assessed as inhibition of orexin A-induced intracellular calcium level preincubated for 15 mins followed by orexin A addition by Fura-2-AM dye based fluorescence assay
T3 sequence (O43613 whole entry): T2 sequence (whole entry)

[3] = Selectivity index, ratio of IC50 for human OX2R expressed in CHOK1 cells to IC50 for human OX1R expressed in CHOK1 cells
[4] = Solubility of the compound in saline; assay type: physicochemical; conditions: buffer
[5] = Solubility of the compound in water; assay type: physicochemical; conditions: buffer
[6] = target: Kappa-type opioid receptor (Homo sapiens, UniProt P41145); assay: Displacement of [3H]U69,593 from human kappa opioid receptor expressed in CHO cell membranes by micro-beta scintillation counting method
[7] = target: Delta-type opioid receptor (Homo sapiens, UniProt P41143); assay: Displacement of [3H]DPDPE from human delta opioid receptor expressed in CHO cell membranes by micro-beta scintillation counting method
Mu-type opioid receptor = Mu-type opioid receptor (Homo sapiens, UniProt P35372); assay: Displacement of [3H]DAMGO from human mu opioid receptor expressed in CHO cell membranes by micro-beta scintillation counting method
Mus musculus [8] = assay: Reduction in morphine dependence expression in ICR mouse assessed as inhibition of naloxone-precipitated body weight loss at 10 mg/kg, ip administered 30 mins prior to first morphine injection each day for 5 days followed by naloxone challenge 2 hrs post last morphine dose measured over 60 mins; assay type: functional, organism-based
Mus musculus [9] = assay: Reduction in morphine dependence expression in ICR mouse assessed as inhibition of naloxone-precipitated diarrhea at 10 mg/kg, ip administered 30 mins prior to first morphine injection each day for 5 days followed by naloxone challenge 2 hrs post last morphine dose measured over 60 mins; assay type: functional, organism-based
Mus musculus [10] = assay: Reduction in morphine dependence expression in ICR mouse assessed as inhibition of naloxone-precipitated jumping behavior at 10 mg/kg, ip administered 30 mins prior to first morphine injection each day for 5 days followed by naloxone challenge 2 hrs post last morphine dose measured over 60 mins; assay type: functional, organism-based

Mu-type opioid receptor, sequence (P35372 whole entry): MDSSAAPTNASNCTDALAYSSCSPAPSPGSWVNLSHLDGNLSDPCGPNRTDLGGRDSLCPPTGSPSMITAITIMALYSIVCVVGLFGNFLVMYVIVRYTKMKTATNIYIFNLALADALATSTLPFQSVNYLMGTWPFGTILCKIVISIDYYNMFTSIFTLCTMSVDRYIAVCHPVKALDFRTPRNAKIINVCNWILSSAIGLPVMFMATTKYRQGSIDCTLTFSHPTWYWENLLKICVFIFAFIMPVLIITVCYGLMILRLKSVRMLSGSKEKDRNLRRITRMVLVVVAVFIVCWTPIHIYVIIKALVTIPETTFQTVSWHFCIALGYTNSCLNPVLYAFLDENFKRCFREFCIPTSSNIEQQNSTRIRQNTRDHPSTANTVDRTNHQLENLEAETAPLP
Delta-type opioid receptor, sequence (P41143 whole entry): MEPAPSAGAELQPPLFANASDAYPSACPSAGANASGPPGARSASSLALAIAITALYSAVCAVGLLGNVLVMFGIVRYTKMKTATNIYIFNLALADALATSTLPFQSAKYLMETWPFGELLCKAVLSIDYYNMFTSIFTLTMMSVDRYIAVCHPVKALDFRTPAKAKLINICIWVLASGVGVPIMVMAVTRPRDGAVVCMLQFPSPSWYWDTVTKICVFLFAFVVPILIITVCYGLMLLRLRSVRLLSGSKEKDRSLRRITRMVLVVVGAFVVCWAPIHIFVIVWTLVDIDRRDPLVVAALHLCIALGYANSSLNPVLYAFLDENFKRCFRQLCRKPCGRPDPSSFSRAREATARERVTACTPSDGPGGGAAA
Kappa-type opioid receptor, sequence (P41145 whole entry): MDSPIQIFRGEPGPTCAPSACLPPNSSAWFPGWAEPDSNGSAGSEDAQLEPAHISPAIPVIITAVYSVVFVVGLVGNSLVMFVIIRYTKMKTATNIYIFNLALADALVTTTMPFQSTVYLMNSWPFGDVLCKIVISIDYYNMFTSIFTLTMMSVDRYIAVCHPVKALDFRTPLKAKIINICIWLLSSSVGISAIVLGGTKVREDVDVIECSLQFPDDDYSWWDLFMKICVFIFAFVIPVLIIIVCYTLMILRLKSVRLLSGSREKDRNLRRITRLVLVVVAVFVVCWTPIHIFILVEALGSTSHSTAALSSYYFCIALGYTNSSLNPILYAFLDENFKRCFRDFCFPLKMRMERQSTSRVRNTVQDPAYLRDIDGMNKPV

Q: Which Ki (Orexin receptor type 2) does the source give for `COc1ccc2c3c1O[C@H]1[C@H](N(C)C(=O)/C=C/c4ccoc4)CC[C@@]4(O)[C@@H](C2)N(S(=O)(=O)c2ccccc2[N+](=O)[O-])CC[C@]314` here?
A: Not Active

Q: And the Ke [1]?
A: 3.69 nM

Q: What about the pKi [2] of the same compound?
A: 8.74

Q: And the “Ratio IC50” value [3]?
A: <88.4

Q: What about the solubility [4] of the same compound?
A: Insoluble

Q: What about the solubility [5] of the same compound?
A: Insoluble

Q: With `Cc1cc(NC(=O)Nc2ccc(N(C)C)cc2)c2cc(F)cc(F)c2n1.Cl.Cl` as the compound, how does the pKi (Orexin receptor type 2) read?
A: 5.68

Q: What about the pKi [6] of the same compound?
A: < 6.00

Q: And the pKi [7]?
A: < 6.00

Q: And the pKi [2]?
A: 7.72

Q: What about the pKi (Mu-type opioid receptor) of the same compound?
A: < 6.00

Q: And the “Ratio IC50” value [3]?
A: <88.4

Q: And the solubility [4]?
A: Insoluble

Q: What about the solubility [5] of the same compound?
A: Insoluble

Q: With `CN(C)c1ccc(S(=O)(=O)N2CC[C@]34c5c6ccc(O)c5O[C@H]3[C@H](N(C)C(=O)/C=C/c3ccoc3)CC[C@@]4(O)[C@H]2C6)cc1` as the compound, how does the pKi [6] read?
A: 6.70

Q: What about the pKi [7] of the same compound?
A: < 6.00

Q: What about the pKi (Mu-type opioid receptor) of the same compound?
A: 6.01

Q: With `COc1ccc2c3c1O[C@H]1[C@H](N(C)C(=O)/C=C/c4ccoc4)CC[C@@]4(O)[C@@H](C2)N(C(=O)/C=C/c2ccccc2)CC[C@]314` as the compound, how does the pKi [6] read?
A: < 6.00

Q: And the pKi [7]?
A: < 6.00

Q: What about the pKi [2] of the same compound?
A: 7.85

Q: And the pKi (Mu-type opioid receptor)?
A: < 6.00

Q: And the “Ratio IC50” value [3]?
A: <88.4

Q: And the solubility [4]?
A: Insoluble

Q: What about the solubility [5] of the same compound?
A: Insoluble

Q: Which results are given for `COc1ccc2c3c1O[C@H]1[C@H](N(C)C(=O)/C=C/c4ccoc4)CC[C@@]4(O)[C@@H](C2)N(S(=O)(=O)c2ccccc2)CC[C@]314`?
A: pKi [6]: < 6.00; pKi [7]: < 6.00; pKi [2]: 8.09; pKi (Mu-type opioid receptor): < 6.00; Ratio IC50 [3]: <88.4; solubility [4]: Insoluble; solubility [5]: Insoluble

Q: With `COc1ccc2c3c1O[C@H]1[C@H](N(C)C(=O)/C=C/c4ccccn4)CC[C@@]4(O)[C@@H](C2)N(S(=O)(=O)c2ccccc2N(C)C)CC[C@]314.O=S(=O)(O)O.O=S(=O)(O)O` as the compound, how does the pKi [6] read?
A: < 6.00

Q: What about the pKi [7] of the same compound?
A: < 6.00

Q: What about the pKi (Mu-type opioid receptor) of the same compound?
A: < 6.00

Q: With `COc1ccc2c3c1O[C@H]1[C@H](N(C)C(=O)/C=C/c4ccoc4)CC[C@@]4(O)[C@@H](C2)N(S(=O)(=O)c2ccc(N(C)C)cc2)CC[C@]314.Cl` as the compound, how does the pKi [6] read?
A: < 6.00

Q: What about the pKi [7] of the same compound?
A: < 6.00

Q: What about the pKi [2] of the same compound?
A: 7.89

Q: And the pKi (Mu-type opioid receptor)?
A: < 6.00

Q: What about the “Ratio IC50” value [3] of the same compound?
A: <88.4

Q: And the solubility [4]?
A: Insoluble

Q: What about the solubility [5] of the same compound?
A: Insoluble

Q: What does the source list for `CN(C(=O)/C=C/c1ccoc1)[C@@H]1CC[C@@]2(O)[C@H]3Cc4cccc5c4[C@@]2(CCN3CC2CC2)[C@H]1O5`?
A: inhibition (INH) (Orexin receptor type 2): Not Active; pKi [2]: 5.90

Q: With `COc1ccc2c3c1O[C@H]1[C@H](N(C)C(=O)/C=C/c4ccoc4)CC[C@@]4(O)[C@@H](C2)N(C(=O)OC(C)(C)C)CC[C@]314` as the compound, how does the pKi [6] read?
A: 6.74

Q: What about the pKi [7] of the same compound?
A: < 6.00

Q: What about the pKi [2] of the same compound?
A: 8.38

Q: And the pKi (Mu-type opioid receptor)?
A: < 6.00

Q: What about the “Ratio IC50” value [3] of the same compound?
A: <88.4

Q: What about the solubility [4] of the same compound?
A: Insoluble

Q: What about the solubility [5] of the same compound?
A: Insoluble

Q: With `COc1ccc2c3c1O[C@H]1[C@H](N(C)C(=O)/C=C/c4ccccn4)CC[C@@]4(O)[C@@H](C2)N(S(=O)(=O)c2ccccc2N(C)C)CC[C@]314` as the compound, how does the inhibition (Mus musculus [8]) read?
A: Active

Q: What about the inhibition (Mus musculus [9]) of the same compound?
A: Active

Q: And the inhibition (Mus musculus [10])?
A: Active

Q: With `COc1ccc2c3c1O[C@H]1[C@H](N(C)C(=O)/C=C/c4ccoc4)CC[C@@]4(O)[C@@H](C2)N(C(=O)c2ccc(C)cc2)CC[C@]314` as the compound, how does the pKi (Orexin receptor type 2) read?
A: 6.14

Q: And the pKi [2]?
A: 7.85

Q: What about the “Ratio IC50” value [3] of the same compound?
A: <88.4

Q: And the solubility [4]?
A: Insoluble

Q: What about the solubility [5] of the same compound?
A: Insoluble

Q: With `COc1ccc2c3c1O[C@H]1[C@H](N(C)C(=O)/C=C/c4ccoc4)CC[C@@]4(O)[C@@H](C2)N(C(=O)C2CC2)CC[C@]314` as the compound, how does the pKi [6] read?
A: < 6.00

Q: What about the pKi [7] of the same compound?
A: < 6.00

Q: What about the pKi [2] of the same compound?
A: 7.92

Q: And the pKi (Mu-type opioid receptor)?
A: < 6.00

Q: What about the “Ratio IC50” value [3] of the same compound?
A: <88.4

Q: What about the solubility [4] of the same compound?
A: Insoluble

Q: And the solubility [5]?
A: Insoluble

Q: What does the source list for `CN(C(=O)/C=C/c1ccoc1)[C@@H]1CC[C@@]2(O)[C@H]3Cc4ccc(O)c5c4[C@@]2(CCN3CC2CC2)[C@H]1O5.Cl` [NALFURAFINE HYDROCHLORIDE]?
A: inhibition (INH) (Orexin receptor type 2): Not Active; pKi [7]: 6.16; pKi [2]: 6.60; pKi (Mu-type opioid receptor): 8.22; solubility [4]: Insoluble; solubility [5]: Insoluble

Q: With `COc1ccc2c3c1O[C@H]1[C@H](N(C)C(=O)/C=C/c4ccoc4)CC[C@@]4(O)[C@@H](C2)N(CC2CC2)CC[C@]314` as the compound, how does the “inhibition (INH)” value (Orexin receptor type 2) read?
A: Not Active

Q: What about the pKi [2] of the same compound?
A: 7.65

Q: With `COc1ccc2c3c1O[C@H]1[C@H](N(C)C(=O)/C=C/c4ccoc4)CC[C@@]4(O)[C@@H](C2)N(S(=O)(=O)c2ccc(F)cc2)CC[C@]314` as the compound, how does the pKi [2] read?
A: 8.39

Q: And the “Ratio IC50” value [3]?
A: <88.4

Q: And the solubility [4]?
A: Insoluble

Q: And the solubility [5]?
A: Insoluble
